Reference: ChEMBL document CHEMBL4138195, “Discovery of novel propargylamine-modified 4-aminoalkyl imidazole substituted pyrimidinylthiourea derivatives as multifunctional agents for the treatment of Alzheimer's disease” (Eur J Med Chem, 2018)
Calls of active or inactive are those of the source. No cut-off for these calls is given here.

Key:
[1] = target: Butyrylcholinesterase (Rattus norvegicus) (UniProt Q9JKC1); test: Inhibition of BuChE in rat serum at 40 uM using butyrylthiocholine iodide as substrate after 20 mins by Ellman's method
Sequence of Butyrylcholinesterase (Rattus norvegicus) (Q9JKC1 as listed by the source): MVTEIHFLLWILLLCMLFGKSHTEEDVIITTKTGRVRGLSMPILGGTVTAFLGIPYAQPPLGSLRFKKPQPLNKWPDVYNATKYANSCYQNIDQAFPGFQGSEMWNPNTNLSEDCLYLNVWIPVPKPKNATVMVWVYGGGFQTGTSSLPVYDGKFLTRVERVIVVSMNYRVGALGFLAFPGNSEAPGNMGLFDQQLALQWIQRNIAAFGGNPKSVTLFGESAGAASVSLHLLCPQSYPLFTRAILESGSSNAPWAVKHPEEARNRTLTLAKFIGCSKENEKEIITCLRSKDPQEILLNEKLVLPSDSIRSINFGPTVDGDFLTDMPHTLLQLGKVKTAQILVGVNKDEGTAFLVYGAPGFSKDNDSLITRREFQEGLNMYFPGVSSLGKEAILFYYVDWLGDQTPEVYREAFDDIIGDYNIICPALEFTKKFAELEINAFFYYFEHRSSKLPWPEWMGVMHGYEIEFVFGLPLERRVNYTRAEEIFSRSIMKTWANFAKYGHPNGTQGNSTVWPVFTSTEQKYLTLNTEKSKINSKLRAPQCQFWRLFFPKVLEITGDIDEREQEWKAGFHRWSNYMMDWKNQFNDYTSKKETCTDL

Rattus norvegicus = organism: Rattus norvegicus; test: Selectivity index, ratio of IC50 for BuChE in rat serum to IC50 for AChE in rat cortex homogenate; type: tissue-based
Homo sapiens = organism: Homo sapiens; test: Selectivity index, ratio of IC50 for recombinant human MAOA to IC50 for recombinant human MAOB
How it was run: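 Recombinant human MAO-A (12.5 µg/mL) or MAO-B (75 µg/mL) preincubated 15 min at 37 °C with compound (diluted from 10 mM DMSO stock in 50 mM KH2PO4, pH 7.4). Amplex Red working solution added: 2 mM p-tyramine (MAO-A) or benzylamine (MAO-B), 2 U/mL HRP. After 15 min at 37 °C, fluorescence read (ex 545/em 590), background from enzyme-free wells subtracted.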

[2] = Metal chelating activity assessed as compound-Cu2+ complex formation at 40 uM in presence of CuCl2 after 30 mins by UV-visible spectrophotometric analysis
How it was run: (§1)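 UV–vis spectra (200–500 nm) of compound at 40 µM final, alone or with CuCl2, FeSO4, FeCl3 or ZnCl2 (20 µM final), after 30 min in 20 mM HEPES, 150 mM NaCl, pH 7.4, at room temperature.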

[3] = Metal chelating activity assessed as compound-Fe2+ complex formation at 40 uM in presence of FeSO4 after 30 mins by UV-visible spectrophotometric analysis; how it was run: as §1
[4] = Metal chelating activity assessed as compound-Fe3+ complex formation at 40 uM in presence of FeCl3 after 30 mins by UV-visible spectrophotometric analysis; how it was run: as §1
[5] = Metal chelating activity assessed as compound-Zn2+ complex formation at 40 uM in presence of ZnCl2 after 30 mins by UV-visible spectrophotometric analysis; how it was run: as §1
[6] = Antioxidant activity assessed as inhibition of Cu2+-mediated redox cycling induced hydroxyl radicals generation at 15 uM in presence of ascorbate by fluorescence assay
How it was run: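 Hydroxyl radicals from Cu(II) (5 µM) and ascorbate (150 µM), with deferoxamine 1 µM, in PBS (20 mM, 100 mM NaCl, pH 7.4, 0.1% methanol). Ligand at 15 µM, with EDTA as positive control. Conversion of coumarin-3-carboxylic acid (50 µM) to fluorescent 7-hydroxy-CCA followed at 37 °C (ex 395/em 450 nm). Run in triplicate.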

[7] = Inhibition of Cu2+-mediated amyloid beta (1 to 42) (unknown origin) aggregation at 50 uM after 24 hrs by dot blot assay
How it was run: (§2)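 Aβ1-42 (2000 µM stock in 1% ammonium hydroxide) diluted in […], pH 6.6. Peptide 25 µM ± Cu(II) 25 µM ± compound 50 µM, incubated 37 °C for 24 h. Samples spotted on nitrocellulose, blocked in 5% milk, probed overnight at 4 °C with A11 (oligomers) or 6E10 (total Aβ), HRP secondary, densitometry. N = 4, mean ± SEM; EGCG control.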

[8] = Inhibition of Cu2+-induced amyloid beta (1 to 42 residues) (unknown origin) aggregation assessed as reduction in amyloid beta fibril load at 50 uM after 24 hrs by phosphotungstic acid staining-based transmission electron microscopic method
How it was run: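 Aβ1-42 (25 µM) ± CuCl2 (25 µM) ± compound (50 µM) in HEPES/NaCl pH 6.6, incubated 24 h at 37 °C. Aliquots placed on carbon-coated copper grids for 30 min, stained 20 s with 2% phosphotungstic acid, imaged by TEM. Clioquinol as comparator.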

Cortical neurone [9] = test: Cytotoxicity against E17 Sprague-Dawley rat primary cortical neurons at 10 to 30 uM after 24 hrs by MTT assay; type: cell-based
Cortical neurone [10] = test: Cytotoxicity against E17 Sprague-Dawley rat primary cortical neurons at 100 uM after 24 hrs by MTT assay; type: cell-based
How it was run: (§3)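 Primary cortical neurons from E17 SD rat embryos, trypsin-dissociated and cultured 9 days in neurobasal/B27 on poly-L-lysine (3×10^4 cells/well). Treated at 10, 30 and 100 µM for 24 h, with donepezil as reference. MTT (5 mg/mL, 10 µL) for 4 h at 37 °C, absorbance 490 nm, viability as % of vehicle-treated cells; mean ± SEM.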

Cortical neurone [11] = test: Cytotoxicity against E17 Sprague-Dawley rat primary cortical neurons at 100 uM after 24 hrs by MTT assay relative to donepezil; type: cell-based; how it was run: as §3
[12] = target: Amyloid-beta precursor protein (Homo sapiens) (UniProt P05067); test: Inhibition of amyloid beta (1 to 42) peptide (unknown origin) self aggregation-induced cytotoxicity in E17 Sprague-Dawley rat primary cortical neurons assessed as neuroprotective activity by measuring increase in cell viability at 1 uM after 24 hrs by MTT assay
Sequence of Amyloid-beta precursor protein (Homo sapiens) (P05067 whole entry, the tested form may be a part): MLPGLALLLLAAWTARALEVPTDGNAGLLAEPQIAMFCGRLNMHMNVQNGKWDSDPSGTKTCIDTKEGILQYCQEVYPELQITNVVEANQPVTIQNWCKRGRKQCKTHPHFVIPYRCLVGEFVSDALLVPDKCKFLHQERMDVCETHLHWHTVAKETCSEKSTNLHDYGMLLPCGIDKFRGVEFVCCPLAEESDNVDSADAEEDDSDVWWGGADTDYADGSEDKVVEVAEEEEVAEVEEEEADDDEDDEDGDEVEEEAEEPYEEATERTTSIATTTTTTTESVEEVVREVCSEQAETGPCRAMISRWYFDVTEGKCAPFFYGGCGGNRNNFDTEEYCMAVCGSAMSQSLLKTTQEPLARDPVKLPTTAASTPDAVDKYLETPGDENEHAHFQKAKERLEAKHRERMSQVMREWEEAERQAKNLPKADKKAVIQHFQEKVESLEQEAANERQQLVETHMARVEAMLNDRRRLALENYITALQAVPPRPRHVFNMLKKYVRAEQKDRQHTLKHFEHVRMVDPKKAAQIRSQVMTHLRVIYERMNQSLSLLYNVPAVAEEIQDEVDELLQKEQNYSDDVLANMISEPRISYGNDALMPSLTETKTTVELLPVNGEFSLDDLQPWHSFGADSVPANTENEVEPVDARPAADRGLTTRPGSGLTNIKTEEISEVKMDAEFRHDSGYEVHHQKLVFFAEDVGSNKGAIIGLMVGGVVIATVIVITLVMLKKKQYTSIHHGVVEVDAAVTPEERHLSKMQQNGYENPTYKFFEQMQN
How it was run: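 Rat E17 primary cortical neurons after 9 days in culture. Aβ1-42 samples, prepared as for the dot blot (± Cu2+, ± compound), added to the cultures at 1 µM for 24 h. Viability by MTT, normalized to the vehicle group. EGCG and clioquinol as positive controls.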

Mus musculus [13] = test: Reversal of scopolamine-induced dementia in ICR mouse assessed as decrease in escape latency time at 30 mg/kg, po administered 40 mins prior to scopolamine-challenge by water maze test; type: functional, organism-based
How it was run: (§4)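 Test compound as HCl salt, 30 mg/kg intragastric, given 40 min before scopolamine (4.5 mg/kg i.p.), which was given 20 min before the water maze. Escape latency and errors (entries into no-exit paths) recorded; mean ± SEM.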

Mus musculus [14] = test: Reversal of scopolamine-induced dementia in ICR mouse assessed as decrease in frequent error incidences at 30 mg/kg, po administered 40 mins prior to scopolamine-challenge by water maze test; type: functional, organism-based; how it was run: as §4
[15] = target: Amyloid-beta precursor protein (Homo sapiens) (UniProt P05067); test: Inhibition of amyloid beta (1 to 42) (unknown origin) self aggregation at 50 uM incubated at 37 degC for 24 hrs by dot immunoblot assay; how it was run: as §2
[16] = Inhibition of Cu2+-induced amyloid beta (1 to 42 residues) (unknown origin) aggregation at 50 uM incubated at 37 degC for 24 hrs by dot immunoblot assay; how it was run: as §2
in vitro = settings: PAMPA
[17] = Inhibition of Cu2+-mediated amyloid beta (1 to 42) (unknown origin) aggregation at 50 uM after 24 hrs by dot blot assay

C#CCN(C)Cc1cn(-c2cc(NC(=S)NCC)ncn2)cn1
inhibition [1]: 12.6%
Ratio IC50 (Rattus norvegicus): > 123
Ratio IC50 (Homo sapiens): > 35
Activity [2]: Active
Activity [3]: inactive
Activity [4]: inactive
Activity [5]: inactive
Activity [6]: Active
inhibition [7]: Active
inhibition [8]: Active
Activity (Cortical neurone [9]): Non-Toxic
Activity (Cortical neurone [10]): Toxic
Activity (Cortical neurone [11]): Non-Toxic
Activity [12]: inactive
Activity (Mus musculus [13]): Active
Activity (Mus musculus [14]): Active
inhibition [15]: inactive
inhibition [16]: Active
Papp at 12 h, 100 ug/ml (in vitro): 3.16 ×10⁻⁶ cm/s
inhibition [17]: Active
